# ChEMBL document CHEMBL1138767, “Macrocyclic inhibitors for peptide deformylase: a structure-activity relationship study of the ring size” (J Med Chem, 2004)
# Target: T1, Peptide deformylase (Escherichia coli) (UniProt Q9JN24)
# T1 sequence (whole entry): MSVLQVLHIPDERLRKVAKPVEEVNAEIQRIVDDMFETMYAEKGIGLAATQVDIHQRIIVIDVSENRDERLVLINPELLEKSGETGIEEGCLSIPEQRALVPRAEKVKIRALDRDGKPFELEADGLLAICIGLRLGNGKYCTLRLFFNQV
# Assay: The inhibition constant was measured against Escherichia coli PDF (Peptide deformylase) by diluting a preformed EI* complex into a assay buffer containing f-Met-Lys-AMC and DPPI
# Conditions: not given
# In short: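 E. coli PDF (Co(II) form) at 40–160 nM and inhibitor at 80–200 nM, preincubated 2 h on ice in 50 mM Hepes pH 7.0, 10 mM NaCl, 5 mM DTT with 100 µM BSA. Then diluted 10-fold into the same buffer with 270 µM f-Met-Lys-AMC and 0.1 U DPPI. Recovery of activity followed continuously at 360 nm; k6 taken from progress curves.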
row,Compound,K6
1,CCCCCCNC(=O)[C@H](CCCCN)NC(=O)[C@H](CCCCC)CN(O)C=O,No Slow-Binding Behaviour
2,NCCCC[C@@H]1NC(=O)[C@@H](CN(O)C=O)CCCCCCCCCCCCCCNC1=O,0.018 min⁻¹
3,CC(C)(C)[C@@H]1NC(=O)[C@@H](CN(O)C=O)CCCCCCCCCCCCCCNC1=O,0.01 min⁻¹

# Target: T1, Peptide deformylase (Escherichia coli)
# Assay: Inhibition constant against Escherichia coli Peptide deformylase (PDF)
# Conditions: not given
row,Compound,K5
1,CCCCCCNC(=O)[C@H](CCCCN)NC(=O)[C@H](CCCCC)CN(O)C=O,No Slow-Binding Behaviour
2,NCCCC[C@@H]1NC(=O)[C@@H](CN(O)C=O)CCCCCCCCCCCCCCNC1=O,0.11 min⁻¹
3,CC(C)(C)[C@@H]1NC(=O)[C@@H](CN(O)C=O)CCCCCCCCCCCCCCNC1=O,1 min⁻¹

# Tested on: Enterococcus faecalis
# Assay: The compound was tested in vitro for antibacterial activity against Enterococcus faecalis(ATCC 29212)
# Format: functional
# Conditions: not given
# In short: (§1)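 Broth microdilution per NCCLS M7-A5 in cation-adjusted Mueller–Hinton broth; 5% lysed horse blood added for streptococci, Haemophilus Test Medium for Haemophilus. Inoculum ~5 × 10^5 CFU/mL from 16–20 h plate cultures. Twofold dilutions, final 0.03–32 µg/mL. Incubated 16–20 h at 35–37 °C (Haemophilus and Streptococcus: 24 h, 5% CO2). MIC is the lowest concentration with no visible growth, read visually.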
row,Compound,MIC90
1,NCCCC[C@@H]1NC(=O)[C@@H](CN(O)C=O)CCCCCCCCCCCCCCNC1=O,32 µg/mL
2,CC(C)(C)[C@@H]1NC(=O)[C@@H](CN(O)C=O)CCCCCCCCCCCCCCNC1=O,> 32 µg/mL

# Target: T2, Interstitial collagenase (Homo sapiens) (UniProt P03956)
# T2 sequence (whole entry): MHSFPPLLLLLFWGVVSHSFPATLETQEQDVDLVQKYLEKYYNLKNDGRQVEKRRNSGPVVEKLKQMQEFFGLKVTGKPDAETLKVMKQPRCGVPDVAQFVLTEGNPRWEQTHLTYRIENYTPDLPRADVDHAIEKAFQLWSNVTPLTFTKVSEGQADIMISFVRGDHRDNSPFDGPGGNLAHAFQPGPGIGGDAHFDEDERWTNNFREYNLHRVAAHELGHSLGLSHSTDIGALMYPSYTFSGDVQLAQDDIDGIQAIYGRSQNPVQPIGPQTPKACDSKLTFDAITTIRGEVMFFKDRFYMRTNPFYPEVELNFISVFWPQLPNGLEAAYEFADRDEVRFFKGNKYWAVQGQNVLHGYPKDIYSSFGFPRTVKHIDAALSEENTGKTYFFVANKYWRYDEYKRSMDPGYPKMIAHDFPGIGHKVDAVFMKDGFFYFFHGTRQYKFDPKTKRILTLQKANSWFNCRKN
# Assay: Inhibition of MMP-1 (matrix metalloprotease) at 10 uM
# Conditions: not given
# In short: (§2)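 Human MMP-1, -2, -3 or -9 (0.10 µg, added last to start the reaction) in 100 mM Tris, 100 mM NaCl, 10 mM CaCl2, 0.04% Brij-35. Contained 15 µM fluorogenic peptide substrate (Mca-P-K-G-Dpa-A-R-NH2 for MMP-1/-2) and inhibitor at 0, 1 or 10 µM. Remaining activity monitored continuously by fluorescence, excitation 320 nm, emission 405 nm.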
row,Compound,inhibition
1,CCCCCCNC(=O)[C@H](CCCCN)NC(=O)[C@H](CCCCC)CN(O)C=O,100%
2,NCCCC[C@@H]1NC(=O)[C@@H](CN(O)C=O)CCCCCCCCCCCCCCNC1=O,7%
3,CC(C)(C)[C@@H]1NC(=O)[C@@H](CN(O)C=O)CCCCCCCCCCCCCCNC1=O,8%

# Target: Matrix metalloproteinase-9 (Homo sapiens) (UniProt P14780)
# Assay: Inhibition of MMP-9 (matrix metalloprotease) at 10 uM
# Conditions: not given
# In short: as §2
# Chain of Matrix metalloproteinase-9 (Homo sapiens) (P14780 whole entry): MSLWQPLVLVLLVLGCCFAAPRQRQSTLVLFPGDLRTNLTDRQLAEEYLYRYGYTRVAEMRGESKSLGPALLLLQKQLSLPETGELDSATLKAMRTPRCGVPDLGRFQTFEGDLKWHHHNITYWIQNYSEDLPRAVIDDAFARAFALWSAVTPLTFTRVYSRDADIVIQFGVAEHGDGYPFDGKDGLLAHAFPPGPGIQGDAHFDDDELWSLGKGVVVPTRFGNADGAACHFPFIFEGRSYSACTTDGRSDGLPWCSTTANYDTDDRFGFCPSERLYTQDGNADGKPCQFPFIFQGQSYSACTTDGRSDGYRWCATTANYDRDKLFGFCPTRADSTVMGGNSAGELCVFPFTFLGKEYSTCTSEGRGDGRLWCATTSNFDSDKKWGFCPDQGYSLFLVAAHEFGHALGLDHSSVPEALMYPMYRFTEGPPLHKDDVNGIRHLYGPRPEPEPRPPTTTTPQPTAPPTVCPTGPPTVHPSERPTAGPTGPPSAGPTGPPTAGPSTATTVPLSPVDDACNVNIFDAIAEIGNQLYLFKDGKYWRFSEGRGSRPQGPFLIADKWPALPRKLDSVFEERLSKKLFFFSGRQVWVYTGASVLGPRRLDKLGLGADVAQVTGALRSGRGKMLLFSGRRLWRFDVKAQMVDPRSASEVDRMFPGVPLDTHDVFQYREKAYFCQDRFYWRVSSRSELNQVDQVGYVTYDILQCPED
row,Compound,inhibition
1,CCCCCCNC(=O)[C@H](CCCCN)NC(=O)[C@H](CCCCC)CN(O)C=O,94%
2,NCCCC[C@@H]1NC(=O)[C@@H](CN(O)C=O)CCCCCCCCCCCCCCNC1=O,5%
3,CC(C)(C)[C@@H]1NC(=O)[C@@H](CN(O)C=O)CCCCCCCCCCCCCCNC1=O,6%

# Tested on: Escherichia coli
# Assay: The compound was tested in vitro for antibacterial activity against Escherichia coli
# Format: functional
# Conditions: not given
# In short: as §1
row,Compound,MIC90
1,NCCCC[C@@H]1NC(=O)[C@@H](CN(O)C=O)CCCCCCCCCCCCCCNC1=O,> 32 µg/mL
2,CC(C)(C)[C@@H]1NC(=O)[C@@H](CN(O)C=O)CCCCCCCCCCCCCCNC1=O,> 24 µg/mL

# Tested on: Haemophilus influenzae
# Assay: The compound was tested in vitro for antibacterial activity against Haemophilus influenzae (ATCC 31517)
# Format: functional
# Conditions: not given
# In short: as §1
row,Compound,MIC90
1,NCCCC[C@@H]1NC(=O)[C@@H](CN(O)C=O)CCCCCCCCCCCCCCNC1=O,32 µg/mL
2,CC(C)(C)[C@@H]1NC(=O)[C@@H](CN(O)C=O)CCCCCCCCCCCCCCNC1=O,> 32 µg/mL

# Target: T3, Peptide deformylase (Escherichia coli, UniProt Q9JN24)
# T3 sequence (Q9JN24 whole entry): T1 sequence (whole entry)
# Assay: Inhibitory effect against Escherichia coli peptide deformylase (PDF) by AAP assay
# Conditions: not given
# In short: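 E. coli PDF (Co(II) cofactor) 8 nM preincubated with 0–300 nM inhibitor 2 h on ice in 50 mM Hepes pH 7.0, 150 mM NaCl, 100 μM BSA. Reaction started at room temperature with 80 μM f-ML-pNA for 10 min, heat-quenched at 95 °C, then coupled with AAP. A405 measured, no-PDF background subtracted, conversion <20%. K_I* from Michaelis–Menten fit.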
row,Compound,Ki
1,CCCCCCNC(=O)[C@H](CCCCN)NC(=O)[C@H](CCCCC)CN(O)C=O,No Slow-Binding Behaviour

# Same assay, conditions: read-out: Ki
row,Compound,Ki
1,NCCCC[C@@H]1NC(=O)[C@@H](CN(O)C=O)CCCCCCCCCCCCCCNC1=O,36 nM
2,CC(C)(C)[C@@H]1NC(=O)[C@@H](CN(O)C=O)CCCCCCCCCCCCCCNC1=O,25 nM

# Tested on: Bacillus subtilis
# Assay: The compound was tested in vitro for antibacterial activity against Bacillus subtilis
# Conditions: not given
row,Compound,MIC90
1,NCCCC[C@@H]1NC(=O)[C@@H](CN(O)C=O)CCCCCCCCCCCCCCNC1=O,> 32 µg/mL
2,CC(C)(C)[C@@H]1NC(=O)[C@@H](CN(O)C=O)CCCCCCCCCCCCCCNC1=O,~16 µg/mL

# Tested on: Streptococcus pneumoniae
# Assay: The compound was tested in vitro for antibacterial activity against Streptococcus pneumoniae (ATCC 6303)
# Format: functional
# Conditions: not given
# In short: as §1
row,Compound,MIC90
1,NCCCC[C@@H]1NC(=O)[C@@H](CN(O)C=O)CCCCCCCCCCCCCCNC1=O,> 32 µg/mL
2,CC(C)(C)[C@@H]1NC(=O)[C@@H](CN(O)C=O)CCCCCCCCCCCCCCNC1=O,4 µg/mL

# Target: Matrix metalloproteinase-9 (Homo sapiens) (UniProt P14780)
# Assay: Inhibition of MMP-9 (matrix metalloprotease) at 1 uM
# Conditions: not given
# In short: as §2
row,Compound,inhibition
1,CCCCCCNC(=O)[C@H](CCCCN)NC(=O)[C@H](CCCCC)CN(O)C=O,61%
2,NCCCC[C@@H]1NC(=O)[C@@H](CN(O)C=O)CCCCCCCCCCCCCCNC1=O,4%
3,CC(C)(C)[C@@H]1NC(=O)[C@@H](CN(O)C=O)CCCCCCCCCCCCCCNC1=O,4%

# Target: Stromelysin-1 (Homo sapiens) (UniProt P08254)
# Assay: Inhibition of MMP-3 (matrix metalloprotease) at 1 uM
# Conditions: not given
# In short: as §2
# Chain of Stromelysin-1 (Homo sapiens) (P08254 100-477 limits assumed): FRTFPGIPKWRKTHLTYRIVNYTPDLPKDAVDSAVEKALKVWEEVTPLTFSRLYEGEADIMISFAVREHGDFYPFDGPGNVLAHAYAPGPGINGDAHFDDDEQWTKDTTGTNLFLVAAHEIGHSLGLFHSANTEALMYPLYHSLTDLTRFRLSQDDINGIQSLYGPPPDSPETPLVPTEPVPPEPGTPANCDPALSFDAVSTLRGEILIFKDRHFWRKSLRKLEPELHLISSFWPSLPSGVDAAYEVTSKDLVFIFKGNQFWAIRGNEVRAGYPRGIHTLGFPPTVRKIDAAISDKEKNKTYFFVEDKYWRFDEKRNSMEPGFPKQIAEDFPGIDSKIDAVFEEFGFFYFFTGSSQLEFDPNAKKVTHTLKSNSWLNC
row,Compound,inhibition
1,CCCCCCNC(=O)[C@H](CCCCN)NC(=O)[C@H](CCCCC)CN(O)C=O,81%
2,NCCCC[C@@H]1NC(=O)[C@@H](CN(O)C=O)CCCCCCCCCCCCCCNC1=O,0%
3,CC(C)(C)[C@@H]1NC(=O)[C@@H](CN(O)C=O)CCCCCCCCCCCCCCNC1=O,3%

# Target: 72 kDa type IV collagenase (Homo sapiens) (UniProt P08253)
# Assay: Inhibition of MMP-2 (matrix metalloprotease) at 1 uM
# Conditions: not given
# In short: as §2
# Chain of 72 kDa type IV collagenase (Homo sapiens) (P08253 110-660 limits assumed): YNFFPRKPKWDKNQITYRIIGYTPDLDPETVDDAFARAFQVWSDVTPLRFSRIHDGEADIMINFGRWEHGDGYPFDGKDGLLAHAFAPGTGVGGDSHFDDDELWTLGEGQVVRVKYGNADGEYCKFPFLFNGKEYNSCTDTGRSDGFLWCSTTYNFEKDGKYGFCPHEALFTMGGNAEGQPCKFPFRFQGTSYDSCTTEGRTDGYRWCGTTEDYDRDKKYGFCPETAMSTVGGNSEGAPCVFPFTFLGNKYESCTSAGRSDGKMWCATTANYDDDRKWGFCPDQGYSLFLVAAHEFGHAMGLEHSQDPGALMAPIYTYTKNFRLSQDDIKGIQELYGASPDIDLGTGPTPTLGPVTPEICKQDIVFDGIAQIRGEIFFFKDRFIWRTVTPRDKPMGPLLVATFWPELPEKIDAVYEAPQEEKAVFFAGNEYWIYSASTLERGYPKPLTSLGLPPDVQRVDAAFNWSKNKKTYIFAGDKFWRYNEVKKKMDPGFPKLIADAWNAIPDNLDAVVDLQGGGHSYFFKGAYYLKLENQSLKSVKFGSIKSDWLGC
row,Compound,inhibition
1,CCCCCCNC(=O)[C@H](CCCCN)NC(=O)[C@H](CCCCC)CN(O)C=O,73%
2,NCCCC[C@@H]1NC(=O)[C@@H](CN(O)C=O)CCCCCCCCCCCCCCNC1=O,6%
3,CC(C)(C)[C@@H]1NC(=O)[C@@H](CN(O)C=O)CCCCCCCCCCCCCCNC1=O,0%

# Target: T2, Interstitial collagenase (Homo sapiens)
# Assay: Inhibition of MMP-1 (matrix metalloprotease) at 1 uM
# Conditions: not given
# In short: as §2
row,Compound,inhibition
1,CCCCCCNC(=O)[C@H](CCCCN)NC(=O)[C@H](CCCCC)CN(O)C=O,50%
2,NCCCC[C@@H]1NC(=O)[C@@H](CN(O)C=O)CCCCCCCCCCCCCCNC1=O,1%
3,CC(C)(C)[C@@H]1NC(=O)[C@@H](CN(O)C=O)CCCCCCCCCCCCCCNC1=O,7%

# Target: Stromelysin-1 (Homo sapiens) (UniProt P08254)
# Assay: Inhibition of MMP-3 (matrix metalloprotease) at 10 uM
# Conditions: not given
# In short: as §2
row,Compound,inhibition
1,CCCCCCNC(=O)[C@H](CCCCN)NC(=O)[C@H](CCCCC)CN(O)C=O,99%
2,NCCCC[C@@H]1NC(=O)[C@@H](CN(O)C=O)CCCCCCCCCCCCCCNC1=O,6%
3,CC(C)(C)[C@@H]1NC(=O)[C@@H](CN(O)C=O)CCCCCCCCCCCCCCNC1=O,4%

# Target: 72 kDa type IV collagenase (Homo sapiens) (UniProt P08253)
# Assay: Inhibition of MMP-2 (matrix metalloprotease) at 10 uM
# Conditions: not given
# In short: as §2
row,Compound,inhibition
1,CCCCCCNC(=O)[C@H](CCCCN)NC(=O)[C@H](CCCCC)CN(O)C=O,98%
2,NCCCC[C@@H]1NC(=O)[C@@H](CN(O)C=O)CCCCCCCCCCCCCCNC1=O,15%
3,CC(C)(C)[C@@H]1NC(=O)[C@@H](CN(O)C=O)CCCCCCCCCCCCCCNC1=O,0%

# Tested on: Moraxella catarrhalis
# Assay: The compound was tested in vitro for antibacterial activity against Moraxella catarrhalis (ATCC 37054)
# Format: functional
# Conditions: not given
# In short: as §1
row,Compound,MIC90
1,NCCCC[C@@H]1NC(=O)[C@@H](CN(O)C=O)CCCCCCCCCCCCCCNC1=O,1 µg/mL
2,CC(C)(C)[C@@H]1NC(=O)[C@@H](CN(O)C=O)CCCCCCCCCCCCCCNC1=O,< 0.03 µg/mL

# Tested on: Streptococcus pneumoniae
# Assay: The compound was tested in vitro for antibacterial activity against Streptococcus pneumoniae (ATCC 49619)
# Format: functional
# Conditions: not given
# In short: as §1
row,Compound,MIC90
1,NCCCC[C@@H]1NC(=O)[C@@H](CN(O)C=O)CCCCCCCCCCCCCCNC1=O,> 32 µg/mL
2,CC(C)(C)[C@@H]1NC(=O)[C@@H](CN(O)C=O)CCCCCCCCCCCCCCNC1=O,8 µg/mL

# Tested on: Staphylococcus aureus
# Assay: The compound was tested in vitro for antibacterial activity against Staphylococcus aureus (ATCC 29213)
# Format: functional
# Conditions: not given
# In short: as §1
row,Compound,MIC90
1,NCCCC[C@@H]1NC(=O)[C@@H](CN(O)C=O)CCCCCCCCCCCCCCNC1=O,32 µg/mL
2,CC(C)(C)[C@@H]1NC(=O)[C@@H](CN(O)C=O)CCCCCCCCCCCCCCNC1=O,> 32 µg/mL

# Tested on: Streptococcus pneumoniae
# Assay: The compound was tested in vitro for antibacterial activity against Streptococcus pneumoniae (ATCC 6301)
# Format: functional
# Conditions: not given
# In short: as §1
row,Compound,MIC90
1,NCCCC[C@@H]1NC(=O)[C@@H](CN(O)C=O)CCCCCCCCCCCCCCNC1=O,> 32 µg/mL
2,CC(C)(C)[C@@H]1NC(=O)[C@@H](CN(O)C=O)CCCCCCCCCCCCCCNC1=O,8 µg/mL
